Most compounds without a hit are left out; they make up all but 1.4% or so of the library.
DDE Tn6 FP inh – inhibitors of Tn6 peptide binding to fibrin DD(E), primary screen, biochemical, fluorescence polarization, human fibrin, Tn6 probe. inhibition, % at 8.3 µM. 370,000 tested, 0.21% active. Fibrinogen beta chain (Homo sapiens), P02675. AID 720509, 2013. Fibrin DD(E) TRITC-Tn6 fluorescence polarization displacement;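 active = inhibition above a per-campaign cutoff: mean of compounds within control limits plus 3 SD, cut at about 15% in these data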;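 note: 0% = median of all compound wells on the plate and 100% = blocking peptide control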
Target sequence (P02675 whole entry, looked up): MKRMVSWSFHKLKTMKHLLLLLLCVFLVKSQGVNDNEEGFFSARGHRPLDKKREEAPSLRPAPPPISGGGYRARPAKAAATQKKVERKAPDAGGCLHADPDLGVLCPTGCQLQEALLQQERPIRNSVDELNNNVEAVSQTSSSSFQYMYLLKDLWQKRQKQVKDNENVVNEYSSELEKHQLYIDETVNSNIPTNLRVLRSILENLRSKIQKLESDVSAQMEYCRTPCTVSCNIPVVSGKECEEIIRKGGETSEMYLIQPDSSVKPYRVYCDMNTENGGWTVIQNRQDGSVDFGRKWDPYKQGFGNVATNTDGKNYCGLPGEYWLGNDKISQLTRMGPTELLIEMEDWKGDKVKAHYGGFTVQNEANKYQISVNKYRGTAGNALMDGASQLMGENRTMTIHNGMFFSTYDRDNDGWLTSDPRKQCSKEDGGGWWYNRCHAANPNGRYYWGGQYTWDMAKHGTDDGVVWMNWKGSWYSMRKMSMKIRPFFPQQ
CAL PDZ FP-1 – CAL PDZ peptide-binding inhibitors, primary screen, biochemical, fluorescence polarization, Cer-tagged CAL PDZ, HTS; Golgi-associated PDZ and coiled-coil motif-containing protein (Homo sapiens), Q9HD26; purified CAL PDZ, TMR-peptide fluorescence polarization, 1 h; inhibition, % at 20 µM; 330,000 tested, 0.02% active;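 active = highest replicate inhibition of at least 40%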;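 note: plate controls were DMSO neutral control wells for no effect and unlabeled competitor peptide control wells for full effect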
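Control set: unlabelled peptide and DMSO controls / Material: purified CerCALP PDZ construct / Timing: 1 h incubation at room temperature before polarization reading / Doses: 20 µM, one dose / Detection: fluorescence polarization (mP)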
CAL PDZ FP-2 – untagged CAL PDZ binding inhibitors, primary screen, biochemical, fluorescence polarization, HTS; Golgi-associated PDZ and coiled-coil motif-containing protein (Homo sapiens), Q9HD26; purified CAL PDZ, TMR-peptide fluorescence polarization, 1 h; inhibition, % at 24.9 µM; 300,000 tested, 0.92% active;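 active = mean inhibition of at least 30% with at least half of replicates also reaching 30%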;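 note: 0% = DMSO neutral control and 100% = excess unlabeled competitor peptide PRC23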
DDE Tn7 FP inh – inhibitors of Tn7 peptide binding to fibrin DD(E), primary screen, biochemical, fluorescence polarization, human fibrin, Tn7 probe | inhibition, % at 8.3 µM | AID 720508, 2013 | Fibrinogen beta chain (Homo sapiens), P02675 | FP displacement of FITC-Tn7 peptide from fibrin DD(E); 0% = median of compound wells per plate | 370,000 tested, 0.13% active;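 active = inhibition above the mean of compounds falling within the control limits plus 3 SD of them, cut at about 14% in these data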;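 note: 0% = plate median of compound wells and 100% = 10 µM Aha-Tn7 peptide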
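Measure: % inhibition scaled between sample-field median and high-control FP; Test system: human fibrin DD(E); Quantity: 2 µM final DD(E) protein; Doses: one dose, 8.3 µM nominal; Schedule: compound with protein 10 min, then 3 h after probe, room temperature; Detection: fluorescence polarization; Medium: Tris buffer with calcium and detergent, pH 7.8.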
Arrestin-AP2 inh – inhibitors of beta-arrestin/AP2 binding, primary screen, biochemical, GPCR trafficking, flow cytometry; beta-arrestin 1 C-terminal peptide binding to AP2 beta2-adaptin appendage (human); FITC-arrestin peptide / GST-AP2 beads; AP2 beta2 appendage carries R879A mutation; inhibition, % at 10 µM; 340,000 tested, 0.31% active; AID 504490, 2011;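 active = inhibition above a set limit, near 3 SD of compounds lacking own fluorescence, cut at about 54% in these data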;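 note: plate controls were DMSO wells for no effect and 5 µM unlabelled arrestin peptide for full effect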
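System: GST-AP2 R879A glutathione beads; medium: PBS, Tween 20 0.05%, BSA 0.1%; reagent: fluorescein-tagged arrestin peptide at 50 nM final; schedule: pre-incubation 12 min, peptide binding 1 h, room temperature; detection: flow cytometry, FL1 (488/535 nm); read-out: inhibition as reduced fluorescein signal on beads, percent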
* marks the source's active call; other numbers are inactive results; . = no result given; + = active, no number.

SMILES | DDE Tn6 FP inh | CAL PDZ FP-1 | CAL PDZ FP-2 | DDE Tn7 FP inh | Arrestin-AP2 inh
Cc1cc(OCC(=O)N(Cc2ccco2)c2c(N)n(Cc3ccccc3)c(=O)[nH]c2=O)ccc1Cl | -5.2 | -0.2 | 73.8* | -4.5 | -7.5
COc1cc2c(c(OC)c1OC)-c1ccc(SC)c(=O)cc1C(NC(=O)C(F)(F)F)CC2 (stereo not given) | -7.2 | 0.6 | -1.9 | -2.5 | -12.8
CCN(CC)c1ccc(NS(=O)(=O)c2ccc(OC)cc2)cc1 | 2.7 | -0.5 | 65.8* | -3.0 | -7.5
O=C1NC(=O)N(Cc2ccccc2)CC1Br (stereo not given) | -3.2 | -1.1 | 31.3* | 3.1 | 7.5
C[C@H](C(=O)O)c1cccc(C(=O)c2ccccc2)c1 | -2.1 | 0.2 | 3.0 | -0.2 | 27.2
CC(=O)N1CCN(c2ccc(N3CCN(Cc4ccccc4)[C@@H](C)C3)c(C)c2)[C@H](C)C1 | -2.1 | . | . | -6.3 | .
CCOC(=O)CC(=O)Nc1nnc(C(C)C)s1 | 5.3 | -1.2 | 37.9* | 3.0 | -6.9
O=[N+]([O-])c1ccc(Sc2nccn2Cc2ccccc2)cc1 | -1.1 | 0.1 | 30.2* | -2.6 | -5.8
CC(COc1ccc(Br)cc1)CN1CCC(C(O)(c2ccccc2)c2ccccc2)CC1 (stereo not given) | 2.9 | . | . | -7.7 | .
O=c1cc(-c2ccccc2F)nc(-c2ccccc2F)o1 | -4.4 | -1.9 | 34.0* | -0.1 | 3.9
C/C(=N\OC(=O)Nc1ccc(Cl)cc1)c1ccc(F)c(F)c1 | 5.2 | . | -4.1 | 7.6 | -1.6
Cc1cc(C)c(S(=O)(=O)NCC23C=CC(O2)C2C(=O)N(c4ccccc4)C(=O)C23)c(C)c1 (stereo not given) | -3.3 | -0.2 | 42.8* | -7.0 | 4.6
O=C1C[C@H](C(=O)Nc2ccc(Cl)cc2)[C@@H](c2ccccc2)O1 | 1.5 | . | . | -2.8 | .
COC(=O)C(NNc1ccccc1)(NC(=O)c1cccc(F)c1)C(F)(F)F (stereo not given) | -1.2 | -0.2 | 49.8* | -2.4 | -8.8
COC(=O)c1cc(S(=O)(=O)N2CCCC(C)C2)c[nH]1 (stereo not given) | 5.2 | -0.5 | 78.2* | 1.6 | 5.2
COc1ccc(NS(=O)(=O)c2ccc3oc(=S)[nH]c3c2)cc1 | 5.5 | -1.2 | 31.3* | 1.0 | 0.9
C/C(=N\NS(C)(=O)=O)c1ccccc1 | 0.8 | -0.7 | 94.0* | 4.1 | -9.7
NC(=O)c1c(N)[nH]c(C(=O)c2ccccc2)c1-c1cccc2ccccc12 | -4.8 | . | . | 1.7 | .
COc1cccc2c1C(=N)c1c(O)c3c(c(O)c1C2=O)CC(O)(C(C)=O)CC3OC1CC(N)C(O)C(C)O1 (stereo not given) | . | 3.6 | -5.2 | . | -16.1
Cc1cc(C)nc(CCNC(=O)CC2C(=O)NCCN2Cc2ccc(F)cc2Cl)n1 (stereo not given) | 12.6 | -0.5 | 59.7* | -4.2 | -0.5
CC1CN(C(=O)c2cccc(S(=O)(=O)Nc3cc(Cl)ccc3Cl)c2)CC(C)O1 (stereo not given) | 2.6 | -1.1 | 79.3* | 3.4 | -10.0
CCOC(=O)N(C)[C@H]1C[C@H]2c3[nH]c4c(-c5ccc6c(c5)OCO6)cccc4c3CCN2C(=O)[C@H]1[C@H](C)O | -0.1 | . | . | -3.3 | .
CCOC(=O)C1=C(COC(=O)COc2ccccc2C=O)NC(=O)NC1C (stereo not given) | -7.0 | 0.1 | 3.3 | 1.9 | 10.2
O=C(Nc1ccc(Cl)cn1)C1CCCN(c2ncnc3c2nc2n3CCCCC2)C1 (stereo not given) | -0.3 | -2.6 | 3.0 | -0.5 | -3.5
Cc1sc(NC(=O)c2ccco2)c(C(c2cccnc2)N2CCC(C)CC2)c1C (stereo not given) | -6.3 | -0.3 | 42.8* | -2.8 | -9.4
SMILES | DDE Tn6 FP inh | CAL PDZ FP-1 | CAL PDZ FP-2 | DDE Tn7 FP inh | Arrestin-AP2 inh
O=C(NCCc1c[nH]c2ccccc12)OCc1cn(Cc2ccc(C(F)(F)F)cc2)nn1 | 11.0 | . | . | -1.3 | .
O=C(COc1ncnc2sccc12)Nc1ccc2c(c1)OCCO2 | -16.9 | -1.2 | 44.2* | 0.8 | -0.9
CCCCN(CC)C(=O)c1cc2cc3ccc(OC)cc3nc2o1 | -5.3 | -2.1 | -1.9 | 3.7 | 7.8
CCOC(=O)c1ccc(S(=O)(=O)N2CCN(S(=O)(=O)CC)CC2)cc1 | 3.4 | -2.0 | 64.9* | 4.5 | -2.3
Nc1c(N(CCC2=CCCCC2)C(=O)CCCOc2ccccc2)c(=O)[nH]c(=O)n1Cc1ccccc1 | -6.2 | -0.8 | 48.7* | -5.1 | -7.0
CCc1nnn2c1Cn1c3ccccc3c(=O)n1[C@@H](C(C)C)C2 | -3.3 | . | . | -7.4 | .
O=C(CCc1ccccc1)N[C@H]1[C@H](OCc2ccccc2)CCC[C@@]12C(=O)N(Cc1ccccc1)c1ccccc12 | -3.1 | . | . | 3.9 | .
CCOc1ccccc1C(=O)NCC(=O)OCC(=O)N1CCCC1 | 5.5 | 0.1 | 44.2* | 3.8 | 5.1
N#CCCN(Cc1cccnc1)S(=O)(=O)c1ccc2ccccc2c1 | -0.2 | 0.3 | 5.7 | 3.1 | -15.5
COC(=O)CNc1cccc(C(F)(F)F)c1 | -1.8 | 17.2 | 74.9* | -1.5 | 14.7
CC(=O)Nc1ccc2nc(-c3cccn3C)[nH]c2c1 | 3.7 | 1.1 | 35.5* | -1.7 | -12.7
Cc1ccccc1N1CC(=O)N(c2ccccc2C)CC1=O | 2.9 | -3.7 | -3.6 | -5.5 | 0.0
O=C1OC(COc2ccc(Br)cc2)CN1c1ccccc1 (stereo not given) | -5.6 | -0.9 | 87.1* | -5.0 | 7.5
Cc1ccccc1NC(=O)Cc1ccccc1 | 5.5 | -2.0 | 69.6* | -3.8 | -4.4
Cc1cc(C)c(OCC(=O)Nc2ccc3c(c2)OCO3)cc1C | -7.3 | -1.6 | + | -7.4 | -4.8
Cc1cc(/C=N/NC(N)=S)c(O)c(/C=N/NC(N)=S)c1 | 4.8 | -0.3 | -1.3 | 43.2* | -4.6
CCOc1cc(N(CC)CC)ccc1/C=C(/C#N)c1nc2ccccc2[nH]1 | 0.9 | 1.0 | 43.0* | 1.5 | 13.6
CN(Cc1nccs1)C(=O)C1CCC(=O)N(Cc2ccccc2F)C1 (stereo not given) | 1.2 | -1.4 | -1.0 | 4.1 | -5.5
CCCCOC(=O)CCN1C(=O)/C(=C/c2ccccc2)SC1=S | -8.6 | . | . | 3.7 | .
COc1ccc(NC(=O)COC(=O)/C=C/c2ccccc2[N+](=O)[O-])cc1 | -1.5 | -0.9 | -1.9 | -0.5 | -10.3
Cc1nc(SCC(=O)N2CCN(C(=O)c3ccco3)CC2)c2c(C)c(C)sc2n1 | -2.3 | . | 30.9* | -3.5 | 8.0

Bioassay records deposited in PubChem BioAssay by several laboratories.
